Screens from PubChem BioAssay.
Shown is part of a subset that was picked to be rich in hits.
CHOP inhibitor: blocks CHOP induction under ER stress. AID 2732. CHO-K1 CHOP-promoter luciferase, tunicamycin-induced, 15-18 h. 220,000 compounds, 3.8% hits. inhibition, % at 10 µM;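 active = compounds that reduced the stress-induced luciferase reporter signal by more than about 70% of percent inhibition, limit read from the data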
Jurkat NFkB inh: inhibitors of the PMA/ionomycin-induced NF-kB reporter in Jurkat cells; inhibition, % at 4 µM; 330,000 compounds, 0.53% hits; PMA/ionomycin-induced NF-kB luciferase reporter, luminescence; in the data active = inhibition above about 50%
697 NFkB inh: lowers PMA/ionomycin-induced NF-kB signal in 697 B cells; 330,000 compounds, 0.33% hits; inhibition, % at 4 µM; 697 B-cell NF-kB luciferase reporter, 16 h; in the data active = inhibition above about 35%
CHOP UPR activ: apoptotic UPR (CHOP) activation; CHO-CHOP luciferase reporter, luminescence; percent of tunicamycin response over DMSO baseline; activation, % at 10 µM; 330,000 compounds, 0.34% hits;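 active = at 10 µM dose, activation of 40% or more, normalized to positive control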
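Test system: CHO-CHOP cells, stable luciferase reporter of PERK-eIF2a-CHOP signalling | Quantity: 500 CHO-CHOP cells per well | Buffer or medium: F12 plus 10% serum | Compound dosing: 10 µM single point, 0.5% DMSO | Schedule: 6 h compound treatment, 37 °C | Signal: Luciferase luminescence | Control set: Tunicamycin high control, DMSO low control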
UPR XBP1 act: activators of adaptive arm of unfolded protein response (XBP1) | CHO-XBP1 luciferase reporter, IRE1-XBP1 UPR activation, luminescence; percent of tunicamycin response, DMSO as zero | 330,000 compounds, 0.33% hits | activation, % at 20 µM;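 active = versus positive control, 20 µM dose yields 30% or more activation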
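Material: CHO cell line with stable XBP1 luciferase reporter; schedule: 16-18 h cell attachment at 37 °C, then 6 h compound exposure; signal: glow luminescence from Steady-Glo reagent; medium: serum-containing F12 medium, 10% FBS; benchmarks: tunicamycin 10 µg/mL and vehicle-only wells; read-out: percent activation relative to tunicamycin reference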
XBP1 UPR conf: adaptive UPR (XBP1) activation, confirmed; shares compounds with UPR XBP1 act; CHO-XBP1 IRE1-XBP1 luciferase reporter, luminescence; 1,000 compounds, 63% hits; activation, % at 20 µM;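 active = reporter signal at least 30% of the positive control's activation in two or more of four replicate wells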
Numbers stand for hits; 0 = inactive; - = no result given.

SMILES	CHOP inhibitor	Jurkat NFkB inh	697 NFkB inh	CHOP UPR activ	UPR XBP1 act	XBP1 UPR conf
CC(=O)Nc1ccc(Nc2nc(C(F)(F)F)nc3c2nnn3Cc2ccccc2Cl)cc1	-	0	0	0	0	-
COc1ccc(-c2cc(-c3ccc(OC)cc3)nc(-c3ccc4c(c3)NC(=O)CO4)c2)cc1	0	0	0	0	38	0
COc1ccc(-c2nc(-c3ccc(Br)o3)no2)cc1OC	0	0	0	0	0	-
Cc1c(O)cc2c(c1O)C(=O)CC(c1ccccc1)O2 (configuration not stated)	0	0	0	0	121.2	172.9
CCc1ccc(-c2cc(C(F)(F)F)n3nc(C(=O)Nc4cnn(Cc5ccc(C)cc5)c4)cc3n2)s1	0	0	0	0	74.8	288.5
CCCCCCCCCCOC(=O)Cn1c(COc2ccccc2)[n+](C)c2ccccc21	-	0	0	0	71.9	0
CCC(C)(C)C1CCC2(CC1)NC(=O)N(CC(=O)N1CCN(S(=O)(=O)c3cc(C)ccc3C)CC1)C2=O (configuration not stated)	-	0	0	0	81.0	107.0
CCCCNS(=O)(=O)c1ccc2nc(-c3cccnc3)cc(C(=O)NC3CC3)c2c1	0	0	0	0	0	-
COc1ccccc1OCCOCCOc1c(C)cc(C)cc1Br	0	0	0	0	0	-
O=C1c2ccccc2C(=O)c2c1cccc2N(CCO)CCO	-	0	0	0	0	-
Cc1ccc2c(n1)sc1c(-c3ccc(Br)cc3)c(C#N)c(N)nc12	82	0	0	0	61	43
Cc1ccccc1OCC(=O)NCC(=O)N/N=C/c1cccc([N+](=O)[O-])c1	0	0	0	0	0	-
CC1(C)Cc2nc3oc4c(=O)n(CC(=O)Nc5cccc(Cl)c5)cnc4c3cc2CO1	0	0	0	0	59.0	0
CC1CCCC(NC(=O)c2cccs2)C1C (configuration not stated)	-	0	0	0	0	-
COc1ccc(C(=O)/C=C2/C(=O)Nc3ccccc32)cc1	-	0	0	0	0	-
CCOc1ccc(N2C(=O)C(=O)/C(=C(/O)c3ccccc3)C2c2ccccc2[N+](=O)[O-])cc1 (configuration not stated)	0	0	0	0	33.6	0
O=C(CCn1c2c(c3ccccc31)CCCC2)NNC(=O)c1ccccc1Cl	0	0	0	0	36	0
O=C(Nc1cccc(-c2cnc3ccccc3n2)c1)c1cccc(NC(=O)c2ccco2)c1	0	0	0	0	36	0
C=CC[C@@H](CC(=O)N[C@@H](CO)Cc1ccccc1)C(=O)NC[C@@H](OC(=O)[C@@H](CC=C)Cc1ccc(F)cc1)c1ccccc1	-	0	0	0	32	0
CC(NC(=O)COC(=O)c1ccc2c(=O)n3c(nc2c1)CCCCC3)c1ccccc1 (configuration not stated)	-	0	0	0	0	-
O=C(CCN1C(=O)/C(=C\c2cccs2)SC1=S)NC1=NCCS1	0	0	0	0	0	-
O=C(Nc1cccnc1)/C(N=Nc1ccc(Cl)c(C(F)(F)F)c1)=C(\O)c1ccccc1	0	0	0	0	49	0
CCCNc1c(NS(=O)(=O)c2cccs2)c(=O)oc2ccccc12	-	0	0	0	0	-
Clc1ccc(CSc2ncn(-c3ccccc3)n2)cc1	0	0	0	0	0	-
CC(CC(F)(F)F)N1CCC(n2nccc2NC(=O)CCCc2ccccc2)CC1 (configuration not stated)	-	0	0	0	0	-
SMILES	CHOP inhibitor	Jurkat NFkB inh	697 NFkB inh	CHOP UPR activ	UPR XBP1 act	XBP1 UPR conf
CCCCCCCCCCOC(=O)Cn1c(COc2ccc(OC)cc2)[n+](C)c2ccccc21	-	0	0	0	66.0	44.3
CCCCCCCCCCOC(=O)Cn1c(COc2ccccc2C)[n+](C)c2ccccc21	-	0	0	0	60.0	72.2
CN(Cc1ccccc1C#N)S(=O)(=O)c1cccs1	-	0	0	0	0	-
CNc1nc(N)c([N+](=O)[O-])c(Nc2ccccc2OC)n1	-	0	0	0	0	-
OC(CNCC1CCCO1)Cn1c2ccc(Cl)cc2c2cc(Cl)ccc21 (configuration not stated)	94.3	0	0	0	64.3	58.6
CCOc1cc2[nH]c(=O)n(CCC(=O)N3CCN(c4ccccc4OC)CC3)c(=O)c2cc1OCC	0	0	0	0	0	-
CCOc1ccc(Cn2c3ccc(OC)cc3c3nc4ccccc4nc32)cc1OC	88	0	0	0	118	106
CN1/C(=C\C=N\O)C(C)(C)c2ccccc21	0	0	0	0	0	-
Cc1cccc(C(=O)NC(=S)NNC(=O)COc2ccc(Cl)cc2)c1	0	0	0	0	0	-
O=c1cc(-c2ccc(O)cc2)oc2c(-c3c(O)cc(O)c4c(=O)cc(-c5ccc(O)cc5)oc34)c(O)cc(O)c12	-	0	0	0	0	-
CCn1c(/C=C/c2c(C)[nH]c3ccccc23)nc2ccccc2c1=O	94.4	0	0	0	215.7	81.0
COc1ccc(N(Cc2cc3ccccc3[nH]c2=O)S(=O)(=O)c2ccc(OC)cc2)cc1	-	0	0	0	0	-
COc1ccc2[nH]c3c(c2c1)CCNC3c1ccc([N+](=O)[O-])o1 (configuration not stated)	-	0	0	0	0	-
CC1(C)CC(=O)C(C=Nc2ccc3cn[nH]c3c2)=C(O)C1	0	0	0	0	30.4	0
CCN(Cc1ccc(N(C)C)cc1)C(C)C(=O)Nc1ccc(S(=O)(=O)N2CCCC2)cc1 (configuration not stated)	-	0	0	0	0	-
O=[N+]([O-])c1ccc(/C=C2\CCC(C3=CCCC3)=C2N2CCOCC2)cc1	0	0	0	0	0	-
COc1ccccc1C(=O)Nc1ccccc1SC(=O)c1ccccc1OC	-	0	0	0	34	0
COc1cc(/C=N/NC(=O)NC23CC4CC(CC(C4)C2)C3)ccc1O	-	0	0	0	44.4	0
O=C1CC(NS(=O)(=O)c2ccc3ccccc3c2)CN1c1ccccc1 (configuration not stated)	-	0	0	0	0	-
O=C(CSc1nnc(-c2cccs2)n1-c1ccccc1)c1ccc2c(c1)OCCO2	-	0	0	0	61	0
CCCCCCCCCCOC(=O)Cn1c(COc2ccc(Cl)cc2)[n+](C)c2ccccc21	-	0	0	0	35.7	36.2
Cc1[nH]c2ccccc2c1/C=C/c1nc2ccccc2c(=O)n1-c1ccc([N+](=O)[O-])cc1	0	0	0	0	47.3	36.0
Cc1ccc(Cn2c(=O)n(C)c(=O)c3sccc32)cc1	-	0	0	0	0	-
Cc1ccc(C(=O)CSc2nc3ccccc3c(=O)[nH]2)cc1	0	0	0	0	0	-
O=C(/C=C/c1ccc(Cl)cc1)NC(=S)Nc1ccc(N2CCOCC2)c(Cl)c1	0	0	0	0	123.6	125.7
COc1ccc(S(=O)(=O)Cc2ccc(C(=O)N3CCN(c4cc(C)ccc4C)CC3)o2)cc1	-	0	0	0	0	-
